The source made the active and inactive calls. No cut-off for these calls is given here.
How the values were obtained:
Assay type in all cases: functional
[1] = biological target: T1, Glutamate receptor ionotropic, kainate (Rattus norvegicus) (UniProt P22756+Q01812+P42260+P42264+Q63273); experiment: Agonist activity at rat KA receptor assessed by generation of membrane current at 100 uM relative to control
[2] = biological target: T2, Glutamate NMDA receptor (Rattus norvegicus) (UniProt P35439+Q00959+Q00960+Q00961+Q62645+Q8VHN2+Q9R1M7); experiment: Antagonist activity against rat NMDA receptor assessed by inhibition of NMDA plus glycine-induced membrane current at 100 uM
How it was run: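 In rat cortex mRNA-injected oocytes, analogs (100 μM) were tested against currents evoked by 100 μM NMDA plus 100 μM glycine.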

[3] = biological target: T1, Glutamate receptor ionotropic, kainate (Rattus norvegicus); experiment: Antagonist activity against rat KA receptor assessed by inhibition of kainate-induced membrane current at 100 uM; set-up: scale not given: the % may be the effect or the level left
How it was run: (§1)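 Oocytes injected with native rat cerebral cortex mRNA were used. Membrane currents induced by 100 μM kainate were recorded with the test agent present (analogs at 100 μM; CNQX reference at 1 μM). Residual current is reported as a percentage of the kainate control. N = 2-7 oocyte preparations.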

[4] = biological target: T2, Glutamate NMDA receptor (Rattus norvegicus); experiment: Agonist activity at rat NMDA receptor in presence of glycine assessed by generation of membrane current at 100 uM relative to control
How it was run: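 Rat cortex mRNA-injected oocytes. The analog (100 μM) was applied in the presence of 100 μM glycine. The elicited current is expressed relative to a positive control of 100 μM NMDA plus 100 μM glycine.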

[5] = biological target: T1, Glutamate receptor ionotropic, kainate (Rattus norvegicus); experiment: Antagonist activity against rat KA receptor assessed by inhibition of kainate-induced membrane current at 1 uM; set-up: scale not given: the % may be the effect or the level left; how it was run: as §1
[6] = biological target: T1, Glutamate receptor ionotropic, kainate (Rattus norvegicus); experiment: Agonist activity at rat KA receptor assessed by generation of membrane current at 100 uM relative to control in presence of 10 uM cyclothiazide
How it was run: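 Oocytes were injected with rat cerebral cortex mRNA. Each analog at 100 μM was co-applied with 10 μM cyclothiazide (AMPA receptor desensitization inhibitor). Membrane current is given as a percentage of the 100 μM kainate control current, with and without cyclothiazide. N = 2-7 oocyte preparations.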

Activity [1] | Activity [2] | Activity [3] [%] | Activity [4] | Activity [5] [%] | Activity [6] [%] | Compound
inactive | inactive | 55 | inactive | – | – | N[C@@H](C[C@]1(C(=O)O)Cc2ccccc2O1)C(=O)O
– | – | – | – | 38 | – | N#Cc1cc2c(cc1[N+](=O)[O-])=NC(=O)C(=O)N=2
inactive | inactive | 72 | 44% | – | – | Cc1ccc2c(c1)C[C@](C[C@H](N)C(=O)O)(C(=O)O)O2

Further lines, the molecule ahead of its results:

Compound | Activity [1] | Activity [2] | Activity [3] [%] | Activity [4] | Activity [5] [%] | Activity [6] [%]
N[C@@H](C[C@@]1(C(=O)O)Cc2ccccc2O1)C(=O)O | inactive | inactive | 100 | – | – | –
Cc1cccc2c1O[C@@](C[C@H](N)C(=O)O)(C(=O)O)C2 | 6% | inactive | 95 | inactive | – | 13

From ChEMBL document CHEMBL1146962, “Design, synthesis, and biological evaluation of a scaffold for iGluR ligands based on the structure of (-)-dysiherbaine” (Bioorg Med Chem Lett, 2006)
